Eight compounds from ChEMBL document CHEMBL1156459, “Discovery of a small molecule antagonist of the parathyroid hormone receptor by using an N-terminal parathyroid hormone peptide probe” (Proc Natl Acad Sci U S A, 2007) can be followed below.

The target of test [1] is T1, Parathyroid hormone/parathyroid hormone-related peptide receptor (Homo sapiens, UniProt Q03431).
T1 sequence (Q03431 whole entry): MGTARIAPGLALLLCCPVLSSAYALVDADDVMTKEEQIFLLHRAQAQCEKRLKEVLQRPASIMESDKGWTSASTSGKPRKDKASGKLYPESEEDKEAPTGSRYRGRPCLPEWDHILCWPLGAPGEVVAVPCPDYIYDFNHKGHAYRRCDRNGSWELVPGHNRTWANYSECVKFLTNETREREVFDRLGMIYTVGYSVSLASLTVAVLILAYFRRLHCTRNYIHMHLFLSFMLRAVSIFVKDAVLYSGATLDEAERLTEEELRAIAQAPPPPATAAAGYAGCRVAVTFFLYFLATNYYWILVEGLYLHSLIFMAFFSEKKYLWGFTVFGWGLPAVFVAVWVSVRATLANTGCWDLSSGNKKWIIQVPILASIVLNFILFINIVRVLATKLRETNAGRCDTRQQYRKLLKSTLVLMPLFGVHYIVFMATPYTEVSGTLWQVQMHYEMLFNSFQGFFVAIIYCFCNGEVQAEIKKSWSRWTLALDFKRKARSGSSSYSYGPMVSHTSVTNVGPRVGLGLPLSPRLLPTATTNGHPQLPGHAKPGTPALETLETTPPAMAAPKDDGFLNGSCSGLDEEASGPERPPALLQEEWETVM
In words: Activity at human PTH/PTH-related peptide receptor expressed in SAOS2 cells assessed as cAMP formation. It counts as functional, cell-based, SAOS-2. Put shortly: (§1)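 Nonconfluent cells grown at 37°C in DMEM with 10% FBS, refed 12–24 h before assay. Rinsed with warm PBS, detached with prewarmed EDTA (37°C, 5–10 min), spun at 300 × g for 5 min. Resuspended in HBSS/5 mM Hepes/0.1% BSA/0.5 mM IBMX, pH 7.4. cAMP read by AlphaScreen.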
Background: Cyclic AMP is a second messenger, typically raised through Gs and lowered through Gi signalling.

Test [2] has as its target T1, Parathyroid hormone/parathyroid hormone-related peptide receptor. Description: Displacement of [125I]DPC-AJ1951 from PTH/PTH-related peptide receptor expressed in HKRK-B28 cells. It counts as cell-based. The method, boiled down:
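Whole HKRK-B28 cells plated at 30,000/well and incubated overnight at 37°C, 5% CO2. Incubated 3 h at room temperature, washed three times, bound radioactivity counted by scintillation.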
Background: In a radioligand displacement assay an active substance lowers the binding of a labelled ligand.

Test [3] addresses T2, Parathyroid hormone/parathyroid hormone-related peptide receptor (Rattus norvegicus, UniProt P25961).
T2 sequence (P25961 whole entry): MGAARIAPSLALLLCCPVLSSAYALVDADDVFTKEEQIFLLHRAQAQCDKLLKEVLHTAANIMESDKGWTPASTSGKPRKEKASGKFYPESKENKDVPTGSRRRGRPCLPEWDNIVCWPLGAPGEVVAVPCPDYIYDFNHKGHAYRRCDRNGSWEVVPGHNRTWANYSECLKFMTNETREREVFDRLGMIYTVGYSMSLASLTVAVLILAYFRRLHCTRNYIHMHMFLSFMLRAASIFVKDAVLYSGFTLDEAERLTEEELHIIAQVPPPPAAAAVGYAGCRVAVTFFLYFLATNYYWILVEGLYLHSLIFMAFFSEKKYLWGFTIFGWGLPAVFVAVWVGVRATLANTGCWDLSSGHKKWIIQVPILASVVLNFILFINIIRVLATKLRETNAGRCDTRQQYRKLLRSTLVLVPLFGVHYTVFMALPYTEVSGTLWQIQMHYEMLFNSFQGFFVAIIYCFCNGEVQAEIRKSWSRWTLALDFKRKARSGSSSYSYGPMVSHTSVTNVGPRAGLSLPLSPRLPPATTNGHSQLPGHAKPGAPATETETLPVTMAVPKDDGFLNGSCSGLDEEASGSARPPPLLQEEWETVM
Description: Activity at rat PTH/PTH-related peptide receptor expressed in rat UMR106 cells assessed as cAMP formation. In kind it is functional, cell-based. Put shortly: as §1

Test [4] addresses T1, Parathyroid hormone/parathyroid hormone-related peptide receptor. In words: Activity at human PTH/PTH-related peptide receptor expressed in HEK293 cells assessed as induction of luciferase activity by CRE-luciferase reporter assay. It counts as functional, cell-based.
The species named for a further test is Mus musculus. Description: Inhibition of bone mineralization in embryonic mouse metatarsal. In kind it is functional.

Activity calls are given as the source filed them. No cut-off for these calls is given here. Square brackets hold non-standard residues; d marks the D form. Peptide text beside a SMILES is read from it. * marks the point of attachment. X1 = O=C(c1ccccc1-c1c2ccc(=O)cc-2oc2cc(O)ccc12)*; hArg = N=C(N)NCCCC[C@H](N)C(=O)O; Nle = CCCC[C@H](N)C(=O)O; Aib = CC(C)(N)C(=O)O

Usually EC50 stands for the concentration needed to bring the measured effect to its halfway point. What is called IC50 is the concentration that inhibits the measured activity by half. Regarding `CC[C@H](C)[C@H](NC(=O)[C@H](CCC(=O)O)NC(=O)[C@H](C)NC(=O)[C@@H](NC(=O)[C@H](C)N)C(C)C)C(=O)N[C@@H](CCC(N)=O)C(=O)N[C@@H](CC(C)C)C(=O)N[C@@H](CCSC)C(=O)N[C@@H](Cc1cnc[nH]1)C(=O)N[C@@H](CCC(N)=O)C(=O)N[C@@H](CCCCN=C(N)N)C(=O)N[C@@H](C)C(=O)N[C@@H](CCCCN)C(=O)N[C@@H](Cc1c[nH]c2ccccc12)C(N)=O` (H-AVAEIQLMHQ[hArg]AKW-NH2), the concentration for a half-maximal effect (EC50) in test [1] is 800 nM; in test [3] it was 155 nM; in test [4], 32 nM. In addition, the IC50 in test [2] was 10500 nM.

For the compound `CC[C@H](C)[C@H](NC(=O)[C@H](CCC(=O)O)NC(=O)[C@H](C)NC(=O)[C@@H](NC(=O)[C@H](C)N)C(C)C)C(=O)N[C@@H](CCC(N)=O)C(=O)N[C@@H](CC(C)C)C(=O)N[C@@H](CCSC)C(=O)N[C@@H](Cc1cnc[nH]1)C(=O)N[C@@H](CCC(N)=O)C(=O)N[C@@H](CCCCNC(=N)N)C(=O)N[C@@H](C)C(=O)N[C@@H](CCCCN)C(=O)N[C@@H](Cc1c[nH]c2ccccc12)C(=O)N[C@@H](CCCCNC(=O)c1ccccc1-c1c2ccc(=O)cc-2oc2cc(O)ccc12)C(N)=O` (H-AVAEIQLMHQ[hArg]AKWK(X1)-NH2), the EC50 in test [1] was 1000 nM; in test [3], 251 nM; in test [4] it was 53 nM. For the same compound, in test [2], the concentration for half-maximal inhibition (IC50) came to 10100 nM.

Regarding `CCCC[C@H](NC(=O)[C@H](CC(C)C)NC(=O)[C@H](CCC(N)=O)NC(=O)[C@@H](NC(=O)[C@H](CCC(=O)O)NC(=O)[C@H](C)NC(=O)[C@@H](NC(=O)[C@H](C)N)C(C)C)[C@@H](C)CC)C(=O)N[C@@H](Cc1cnc[nH]1)C(=O)N[C@@H](CCC(N)=O)C(=O)N[C@@H](CCCCNC(=N)N)C(=O)N[C@@H](C)C(=O)N[C@@H](CCCCN)C(=O)N[C@@H](Cc1c[nH]c2ccccc12)C(=O)N[C@@H](Cc1ccc(O)cc1)C(N)=O` (H-AVAEIQL[Nle]HQ[hArg]AKWY-NH2), the concentration giving a half-maximal response (EC50) in test [1] was 1460 nM; in test [3], 129 nM; in test [4], 26 nM. Moreover, the concentration for half-maximal inhibition (IC50) in test [2] is 2190 nM.

`CCCC[C@H](NC(=O)[C@H](CC(C)C)NC(=O)[C@H](CCC(N)=O)NC(=O)[C@@H](NC(=O)[C@H](CCC(=O)O)NC(=O)[C@H](C)NC(=O)[C@@H](NC(=O)[C@H](C)N)C(C)C)[C@@H](C)CC)C(=O)N[C@@H](Cc1cnc[nH]1)C(=O)N[C@@H](CCC(N)=O)C(=O)N[C@@H](CCCCNC(=N)N)C(=O)N[C@@H](C)C(=O)N[C@@H](CCCCN)C(=O)N[C@@H](Cc1ccc(O)cc1)C(N)=O` (H-AVAEIQL[Nle]HQ[hArg]AKY-NH2): the results for the EC50 in test [1], in test [3] and in test [4] were 1430 nM, 344 nM and 13 nM, respectively. The IC50 in test [2] stood at 10600 nM.

As to `CC[C@H](C)[C@H](NC(=O)[C@H](CCC(=O)O)NC(=O)C(C)(C)NC(=O)[C@@H](NC(=O)C(C)(C)N)C(C)C)C(=O)N[C@@H](CCC(N)=O)C(=O)N[C@@H](CC(C)C)C(=O)N[C@@H](CCSC)C(=O)N[C@@H](Cc1cnc[nH]1)C(=O)N[C@@H](CCC(N)=O)C(=O)N[C@@H](CCCCNC(=N)N)C(=O)N[C@@H](C)C(=O)N[C@@H](CCCCN)C(=O)N[C@@H](Cc1c[nH]c2ccccc12)C(=O)O` (H-[Aib]V[Aib]EIQLMHQ[hArg]AKW-OH), the result in the test filed under Mus musculus was Active.

For `CCCC[C@H](NC(=O)[C@H](CC(C)C)NC(=O)[C@H](CCC(N)=O)NC(=O)[C@@H](NC(=O)[C@H](CCC(=O)O)NC(=O)C(C)(C)NC(=O)[C@@H](NC(=O)C(C)(C)N)C(C)C)[C@@H](C)CC)C(=O)N[C@@H](Cc1cnc[nH]1)C(=O)N[C@@H](CCC(N)=O)C(=O)N[C@@H](CCCNC(=N)N)C(=O)N[C@@H](C)C(=O)N[C@@H](CCCCNC(=O)c1ccccc1-c1c2ccc(=O)cc-2oc2cc(O)ccc12)C(=O)N[C@@H](Cc1ccc(O)cc1)C(N)=O` (H-[Aib]V[Aib]EIQL[Nle]HQRAK(X1)Y-NH2), the values for the EC50 in test [1] and in test [4] were 7.2 nM and 0.92 nM, respectively. In test [2], this compound displayed a half-inhibitory concentration (IC50) of 13.5 nM.

Regarding `CCCC[C@H](NC(=O)[C@H](CC(C)C)NC(=O)[C@H](CCC(N)=O)NC(=O)[C@@H](NC(=O)[C@H](CCC(=O)O)NC(=O)C(C)(C)NC(=O)[C@@H](NC(=O)C(C)(C)N)C(C)C)[C@@H](C)CC)C(=O)N[C@@H](Cc1cnc[nH]1)C(=O)N[C@@H](CCC(N)=O)C(=O)N[C@@H](CCCN=C(N)N)C(=O)N[C@@H](C)C(=O)N[C@@H](CCCCN)C(=O)N[C@@H](Cc1ccc(O)cc1)C(=O)N[C@@H](CCCCNC(=O)c1ccccc1-c1c2ccc(=O)cc-2oc2cc(O)ccc12)C(N)=O` (H-[Aib]V[Aib]EIQL[Nle]HQRAKYK(X1)-NH2), the EC50 in test [1] was 20 nM; in test [4] it was 1.1 nM. Further, the 50% inhibitory concentration (IC50) in test [2] stood at 98.2 nM.

`CCCC[C@H](NC(=O)[C@H](CC(C)C)NC(=O)[C@H](CCC(N)=O)NC(=O)[C@@H](NC(=O)[C@H](CCC(=O)O)NC(=O)C(C)(C)NC(=O)[C@@H](NC(=O)C(C)(C)N)C(C)C)[C@@H](C)CC)C(=O)N[C@@H](Cc1cnc[nH]1)C(=O)N[C@@H](CCC(N)=O)C(=O)N[C@@H](CCCCN=C(N)N)C(=O)N[C@@H](C)C(=O)N[C@@H](CCCCN)C(=O)N[C@@H](Cc1ccc(O)cc1)C(N)=O` (H-[Aib]V[Aib]EIQL[Nle]HQ[hArg]AKY-NH2) displayed an IC50 in test [2] of 7.2 nM. Besides, the EC50 in test [4] was 0.06 nM.
